The M2OR odorant receptor database

Molecular target: T1, OR8D1 (Homo sapiens) (UniProt Q8WZ84)
T1 sequence (whole entry): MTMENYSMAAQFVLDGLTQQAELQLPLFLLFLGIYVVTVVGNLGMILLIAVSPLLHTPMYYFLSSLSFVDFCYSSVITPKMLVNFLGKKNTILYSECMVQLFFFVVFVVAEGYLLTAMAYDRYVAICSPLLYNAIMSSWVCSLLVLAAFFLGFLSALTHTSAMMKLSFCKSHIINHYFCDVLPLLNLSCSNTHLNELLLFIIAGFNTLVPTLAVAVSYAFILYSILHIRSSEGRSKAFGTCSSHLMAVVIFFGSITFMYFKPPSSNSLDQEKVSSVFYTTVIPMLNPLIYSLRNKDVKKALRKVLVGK
Conditions: stereoisomer not certain
Summary of the method: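 Each receptor–molecule pair is labelled responsive or non-responsive (inactive) according to whether the original authors judged the measured signal statistically different from baseline. The data were taken from the main text and supplementary material of published papers and checked for typos and inconsistencies. Assay methods differed by source, with transient luciferase assays in mammalian cell lines being common.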
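Note: active if original authors judged signal statistically different from baseline.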

Odorant receptor agonist call, inactive:
CCC(=O)O
CC1=CCC2CC1C2(C)C (configuration not stated)
CCOC(=O)C=Cc1ccccc1
COCCC(C)(C)S
CCCCCc1ccccn1
CCC(C)C=O (configuration not stated)
CCCCCCCC1CCC(=O)O1 (configuration not stated)
C=CC(=O)CC=CCC
CCCCC(=O)O
C=CC(O)CCCCC (configuration not stated)
SCCc1ccccc1
COc1ccc(C)cc1O
Cc1occc(=O)c1O
CSSc1ccoc1C
CCC(=O)C(C)S (configuration not stated)
CCC(C)CO (configuration not stated)
CC1=CCC(C(C)(C)S)CC1 (configuration not stated)
CCOC(=O)CCSC
CCCCCCCCC1CCC(=O)O1 (configuration not stated)
CCCCCC=CCCC=O
CC=CC(=O)C1=C(C)CCCC1(C)C
CC(=O)C=CC1=C(C)CCCC1(C)C
CC(C)CCO
CCCCCCC1CCC(=O)O1 (configuration not stated)
CSCCC=O
COc1cccc(OC)c1O
C=CC(=O)CC
CC(C)(S)CCOC=O
CCC=O
O=c1ccc2ccccc2o1
CCCCC1OC(=O)CC1C (configuration not stated)
CCOC(=O)c1ccccc1
CCCCC(=O)OCC
CC(C)CCCCCCCCCCC=O
Cc1occc1S
CSCCCO
SCc1cccs1
